Test [1] addresses T1, Bcl-2-related protein A1 (Homo sapiens, UniProt Q16548).
T1 sequence (Q16548 whole entry): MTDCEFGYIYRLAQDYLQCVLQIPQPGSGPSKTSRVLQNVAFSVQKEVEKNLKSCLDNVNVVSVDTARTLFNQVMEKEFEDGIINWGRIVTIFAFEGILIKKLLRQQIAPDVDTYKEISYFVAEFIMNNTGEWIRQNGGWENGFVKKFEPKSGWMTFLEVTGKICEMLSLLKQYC
The test is described as follows: Inhibition of N-terminal FITC BH3 peptide binding to GST-tagged Bfl1 by fluorescence polarization assay. Summed up: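 Then FITC-Bid BH3 peptide (5.6 nM working solution) was added and incubated 4 h at room temperature. Ten concentrations in 10% DMSO. Fluorescence polarization read at ex 485/em 530 nm. IC50 from sigmoidal dose-response non-linear regression.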
A general note: Polarisation of emitted light reports the rotation of a fluorescent probe.

The target in test [2] is T1, Bcl-2-related protein A1. The test is described as follows: Inhibition of N-terminal FITC BH3 peptide binding to GST-tagged Bfl1 by time resolved-FRET assay. Summed up:
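10-point 2-fold dilution series in 10% final DMSO, in duplicate wells. FITC-Bid (5.6 nM) plus Tb-antibody (2.5 nM) was then added and incubated 4 h at room temperature. TR-FRET read at ex 340 nm, signal taken as the 520/490 nm emission ratio.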

The record followed here is ChEMBL document CHEMBL1268986, “Inhibition of Bfl-1 with N-aryl maleimides” (Bioorg Med Chem Lett, 2010).

pIC50: −log10 of the molar value.

As usually defined, the pIC50 is the IC50 on a negative log10 scale, so that one unit is a factor of ten. On to `CN1CCN(C2=CC(=O)N(c3ccc(Cl)cc3)C2=O)CC1`, for which the pIC50 on Bcl-2-related protein A1 [1] and at Bcl-2-related protein A1 [2] was below 5.00 throughout. For `O=C1C(Cl)=C(NCCO)C(=O)N1c1ccc(Cl)c(Cl)c1`, the pIC50 on Bcl-2-related protein A1 [1] and on Bcl-2-related protein A1 [2] was below 4.30 in each case. For the molecule `CN(C)C1=C(Cl)C(=O)N(c2ccc(Cl)c(Cl)c2)C1=O`, the figures for the pIC50 at Bcl-2-related protein A1 [1] and on Bcl-2-related protein A1 [2] were 6.52 and 6.40, respectively. As for `O=C1C(Cl)=C(N2CCN(Cc3ccc4c(c3)OCO4)CC2)C(=O)N1c1ccc(Cl)c(Cl)c1`, the pIC50 on Bcl-2-related protein A1 [2] is 5.68. As for `O=C1C(Cl)=C(N2CCN(C/C=C/c3ccccc3)CC2)C(=O)N1c1ccc(Cl)c(Cl)c1`, the pIC50 is 6.60 at Bcl-2-related protein A1 [1] and 6.16 on Bcl-2-related protein A1 [2]. On the same counts, the results for `CN1CCN(C2CC(=O)N(c3ccc(Cl)c(Cl)c3)C2=O)CC1` (configuration not stated) are below 5.00 and below 5.00.

`CN1CCN(C2=C(Cl)C(=O)N(c3ccc(Cl)c(Cl)c3)C2=O)CC1`: the figures for the pIC50 at Bcl-2-related protein A1 [1] and at Bcl-2-related protein A1 [2] were 6.22 and 6.10, respectively.

Consider `CN1CCN(C2=C(Cl)C(=O)N(c3cc(Cl)cc(Cl)c3)C2=O)CC1`, for which the pIC50 at Bcl-2-related protein A1 [1] is 5.62; at Bcl-2-related protein A1 [2], 5.72. Take `CN1CCN(C2=C(Cl)C(=O)N(c3ccc(Cl)cc3Cl)C2=O)CC1`: on Bcl-2-related protein A1 [2], the pIC50 is 5.85.

`CN1CCN(C2=C(Cl)C(=O)N(c3cccc(Cl)c3Cl)C2=O)CC1`: the pIC50 at Bcl-2-related protein A1 [2] is 5.59. In the case of `CN1CCN(C2=C(Cl)C(=O)N(c3ccccc3Cl)C2=O)CC1`, the pIC50 at Bcl-2-related protein A1 [1] was 5.48; at Bcl-2-related protein A1 [2] it was 6.00. On the same counts, the results for `CN1CCN(C2=C(Cl)C(=O)N(c3cccc(Cl)c3)C2=O)CC1` are 5.68 and 5.92. The like results for `Cc1cccc(N2C(=O)C(Cl)=C(N3CCN(C)CC3)C2=O)c1` were, in that order, 4.90 and 4.97. For `CN1CCN(C2=C(Cl)C(=O)N(c3cccc([N+](=O)[O-])c3)C2=O)CC1`, the figures for the pIC50 on Bcl-2-related protein A1 [1] and at Bcl-2-related protein A1 [2] were 5.17 and 5.41, respectively.

For the molecule `CN1CCN(C2=C(Cl)C(=O)N(c3ccncc3Cl)C2=O)CC1`, the pIC50 at Bcl-2-related protein A1 [1] was 4.54; on Bcl-2-related protein A1 [2], 4.45.

On to `O=C1C(Cl)=C(N2CCCC2)C(=O)N1c1ccc(Cl)c(Cl)c1`, for which the negative-log IC50 (pIC50) at Bcl-2-related protein A1 [1] and at Bcl-2-related protein A1 [2] was below 4.30 throughout. Take `O=C1C(Cl)=C(N2CCCCC2)C(=O)N1c1ccc(Cl)c(Cl)c1`: the negative-log IC50 (pIC50) on Bcl-2-related protein A1 [1] and at Bcl-2-related protein A1 [2] was below 4.30 each time. On to `O=C1C(Cl)=C(NCc2ccccc2)C(=O)N1c1ccc(Cl)c(Cl)c1`, for which the pIC50 at Bcl-2-related protein A1 [1] and at Bcl-2-related protein A1 [2] was below 4.30 in each case. With `O=C1C(Cl)=C(N2CCOCC2)C(=O)N1c1ccc(Cl)c(Cl)c1`, the negative-log IC50 (pIC50) at Bcl-2-related protein A1 [1] is 6.10; on Bcl-2-related protein A1 [2], 6.35. The like results for `CCN1CCN(C2=C(Cl)C(=O)N(c3ccc(Cl)c(Cl)c3)C2=O)CC1` were, in that order, 5.77 and 6.00.

As to `C[C@@H]1CN(C2=C(Cl)C(=O)N(c3ccc(Cl)c(Cl)c3)C2=O)CCN1`, the values for the pIC50 at Bcl-2-related protein A1 [1] and at Bcl-2-related protein A1 [2] were 6.22 and 6.10, respectively. On the same counts, the results for `C[C@H]1CN(C2=C(Cl)C(=O)N(c3ccc(Cl)c(Cl)c3)C2=O)CCN1` are 5.66 and 5.96.

Turning to `CC1C(=O)NCCN1C1=C(Cl)C(=O)N(c2ccc(Cl)c(Cl)c2)C1=O` (configuration not stated), the pIC50 on Bcl-2-related protein A1 [2] is 5.70. Take `CCCCN1CCN(C2=C(Cl)C(=O)N(c3ccc(Cl)c(Cl)c3)C2=O)CC1`: the results for the pIC50 on Bcl-2-related protein A1 [1] and on Bcl-2-related protein A1 [2] were 4.98 and 5.48, respectively. In the case of `O=C1C(Cl)=C(N2CCN(CCO)CC2)C(=O)N1c1ccc(Cl)c(Cl)c1`, the values for the pIC50 at Bcl-2-related protein A1 [1] and at Bcl-2-related protein A1 [2] were 6.62 and 6.21, respectively. With `O=C1C(Cl)=C(N2CCN(CCOCCO)CC2)C(=O)N1c1ccc(Cl)c(Cl)c1`, the values for the pIC50 at Bcl-2-related protein A1 [1] and at Bcl-2-related protein A1 [2] were 6.52 and 6.40, respectively.

As to `O=C1C(Cl)=C(N2CCN(c3ccccc3)CC2)C(=O)N1c1ccc(Cl)c(Cl)c1`, the negative-log IC50 (pIC50) on Bcl-2-related protein A1 [1] was 5.31; at Bcl-2-related protein A1 [2], 5.39. Take `COc1ccccc1N1CCN(C2=C(Cl)C(=O)N(c3ccc(Cl)c(Cl)c3)C2=O)CC1`: the pIC50 on Bcl-2-related protein A1 [1] was 5.02; on Bcl-2-related protein A1 [2] it was 5.21. On the same counts, the results for `COc1cccc(N2CCN(C3=C(Cl)C(=O)N(c4ccc(Cl)c(Cl)c4)C3=O)CC2)c1` are 5.92 and 5.30. On the same counts, the results for `COc1ccc(N2CCN(C3=C(Cl)C(=O)N(c4ccc(Cl)c(Cl)c4)C3=O)CC2)cc1` are below 5.00 and 5.08. `Cc1cccc(N2CCN(C3=C(Cl)C(=O)N(c4ccc(Cl)c(Cl)c4)C3=O)CC2)c1`: the pIC50 at Bcl-2-related protein A1 [1] is below 5.00; on Bcl-2-related protein A1 [2], 5.08. The like results for `O=C1C(Cl)=C(N2CCN(c3cccc(C(F)(F)F)c3)CC2)C(=O)N1c1ccc(Cl)c(Cl)c1` were, in that order, below 5.00 and below 5.00. On the same counts, the results for `O=C1C(Cl)=C(N2CCN(Cc3ccccc3)CC2)C(=O)N1c1ccc(Cl)c(Cl)c1` are 5.62 and 5.89.
